Data: ChEMBL document CHEMBL1154670, “Azaindole hydroxamic acids are potent HIV-1 integrase inhibitors” (J Med Chem, 2009)

Experiments:
[1] = target: Human immunodeficiency virus type 1 integrase (Human immunodeficiency virus 1, UniProt Q7ZJM1); assay: Inhibition of HIV1 integrase expressed in Escherichia coli assessed as strand transfer activity by scintillation proximity assay
Outline: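 His6-tagged full-length HIV-1 IN (mutant) was preincubated 15 min at 22 °C with biotinylated U5 LTR donor DNA on streptavidin SPA beads, then [3H]-thymidine target DNA was added. Final: 2 pmol donor, 246 nM IN, 50 nM target, pH 7.2 MOPS, 4 mM MgCl2, 1% DMSO. Ran 50 min at 37 °C, stopped with EDTA/NaOH/CsCl, quench-corrected counts. IC50 from 4-parameter logistic fit, 2-3 replicates per concentration.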

[2] = system: Human immunodeficiency virus 1; assay: Antiviral activity against HIV1 RF in human CEM-SS cells assessed inhibition of virus-induced cytopathic effect by XTT assay; format: functional, organism-based; details: Human immunodeficiency virus 1, RF
Outline: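 CEM-SS cells (2×10^4/well) were infected with HIV-1 RF at an MOI giving 90% cell death by day 6. Compounds, in half-log dilutions with ≥2 replicate wells, were added at seeding before infection. On day 6, XTT/phenazine methosulfate was added for 4 h and read at A450. EC50 is the concentration restoring formazan to 50% of uninfected, compound-free cells.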

[3] = Cytotoxicity against human CEM-SS cells by XTT assay; format: cell-based
Outline: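 Uninfected CEM-SS cells (2×10^4/well) were exposed for 6 days to half-log compound dilutions (≥2 replicate wells) added at seeding. Viability was read by XTT formazan (4 h, A450). CC50 was derived from the drop in formazan versus uninfected, compound-free cells.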

[4] = Metabolic stability in human hepatocytes assessed as extraction ratio after 4 hrs; format: ADME, cell-based, Hepatocyte
[5] = Metabolic stability in human liver microsomes assessed as extraction ratio after 4 hrs in presence of NADPH; format: ADME, Microsome
[6] = Mutagenic activity in Salmonella Typhimurium TA100 by Biolum Ames test; format: toxicity; details: salmonella enterica subsp. enterica serovar typhimurium
[7] = Mutagenic activity in Salmonella Typhimurium TA98 by Biolum Ames test; format: toxicity; details: salmonella enterica subsp. enterica serovar typhimurium
[8] = Mutagenic activity in Salmonella Typhimurium TA100 by Biolum Ames test in presence of metabolizing enzyme; format: toxicity; details: salmonella enterica subsp. enterica serovar typhimurium
[9] = Mutagenic activity in Salmonella Typhimurium TA98 by Biolum Ames test in presence of metabolizing enzyme; format: toxicity; details: salmonella enterica subsp. enterica serovar typhimurium

Human immunodeficiency virus type 1 integrase, sequence (Q7ZJM1 whole entry): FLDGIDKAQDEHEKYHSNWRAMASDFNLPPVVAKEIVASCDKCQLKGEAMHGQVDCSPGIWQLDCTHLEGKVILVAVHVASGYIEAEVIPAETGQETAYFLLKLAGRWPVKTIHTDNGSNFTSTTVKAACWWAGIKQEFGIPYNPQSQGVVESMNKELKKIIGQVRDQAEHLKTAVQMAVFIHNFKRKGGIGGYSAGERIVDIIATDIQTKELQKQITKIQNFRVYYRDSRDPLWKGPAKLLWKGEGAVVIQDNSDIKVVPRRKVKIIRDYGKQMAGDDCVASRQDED

| SMILES | IC50 [1] | hepatic extraction ratio at 4 h [4] | hepatic extraction ratio at 4 h [5] | EC50 [2] | CC50 [3] | Activity [6] | Activity [7] | Activity [8] | Activity [9] |
| --- | --- | --- | --- | --- | --- | --- | --- | --- | --- |
| O=C(NO)c1cc2ccn(Cc3cccc(Cl)c3F)c2cn1 | 102 nM | – | – | 8 nM | > 320 µM | – | – | – | – |
| CONC(=O)c1cc2ccn(Cc3ccc(F)cc3F)c2cn1 | 356 nM | 1 | 0.68 | 21 nM | > 320 µM | – | – | – | – |
| O=C(NO)c1cc2ccn(Cc3ccc(F)cc3)c2cn1 | 137 nM | 0.92 | – | 9 nM | 159 µM | – | – | – | – |
| NC(=O)c1cc(F)ccc1Cn1ccc2cc(C(=O)NO)ncc21 | 1300 nM | – | – | 55 nM | > 10 µM | – | – | – | – |
| O=C(c1cc2ccn(Cc3ccc(F)cc3)c2cn1)N(O)Cc1ccccc1 | 23000 nM | 1 | – | 330 nM | > 320 µM | – | – | – | – |
| CN(O)C(=O)c1cc2ccn(Cc3ccc(F)cc3)c2cn1 | 250 nM | – | – | – | 200 µM | – | – | – | – |
| O=C(O)c1cc2ccn(Cc3ccccc3F)c2cn1 | > 50000 nM | – | – | – | – | – | – | – | – |
| O=C(O)c1cc2ccn(Cc3ccc(F)cc3F)c2cn1 | 3500 nM | – | – | – | – | – | – | – | – |
| CON(C)C(=O)c1cc2ccn(Cc3ccc(F)cc3F)c2cn1 | > 50000 nM | 1 | 1 | > 10000 nM | > 10 µM | – | – | – | – |
| NC(=O)c1cc(Cn2ccc3cc(C(=O)NO)ncc32)ccc1F | 608 nM | – | – | 58 nM | > 10 µM | – | – | – | – |
| O=C(NO)c1cc2ccn(Cc3ccc(F)cc3F)c2cn1 | 84 nM | 0.9 | < 0.26 | 8 nM | > 320 µM | Active | Active | Active | Active |
| O=C(NO)c1cc2ccn(Cc3ccccn3)c2cn1 | 779 nM | – | – | 88 nM | > 10 µM | – | – | – | – |
| CC(C)CN(O)C(=O)c1cc2ccn(Cc3ccc(F)cc3)c2cn1 | 1700 nM | 0.95 | – | 1400 nM | 102 µM | – | – | – | – |
| O=C(NO)c1cc2ccn(Cc3ccc(Cl)s3)c2cn1 | 387 nM | – | – | 20 nM | > 10 µM | – | – | – | – |
| O=C(O)c1cc2ccn(Cc3ccc(F)cc3)c2cn1 | 7350 nM | – | – | – | – | – | – | – | – |
| NC(=O)c1ccc(Cn2ccc3cc(C(=O)NO)ncc32)cc1 | > 10000 nM | – | – | > 10000 nM | > 10 µM | – | – | – | – |
| N#Cc1cccc(Cn2ccc3cc(C(=O)NO)ncc32)c1 | 1620 nM | – | – | 500 nM | > 10 µM | – | – | – | – |

Second part, led by results:

| IC50 [1] | hepatic extraction ratio at 4 h [4] | hepatic extraction ratio at 4 h [5] | SMILES | EC50 [2] | CC50 [3] | Activity [6] | Activity [7] | Activity [8] | Activity [9] |
| --- | --- | --- | --- | --- | --- | --- | --- | --- | --- |
| 5420 nM | – | – | O=C(O)c1cc2ccn(Cc3cccc(Cl)c3Cl)c2cn1 | – | – | – | – | – | – |
| 442 nM | – | – | O=C(NO)c1cc2ccn(Cc3cccc(Cl)c3Cl)c2cn1 | 35 nM | > 320 µM | – | – | – | – |
| 8000 nM | 0.93 | – | CC(C)N(O)C(=O)c1cc2ccn(Cc3ccc(F)cc3)c2cn1 | 3500 nM | 36 µM | – | – | – | – |
| 131 nM | – | – | O=C(NO)c1cc2ccn(Cc3c(F)ccc(Cl)c3F)c2cn1 | 7 nM | > 1 µM | – | – | – | – |
| 3200 nM | – | – | O=C(O)c1cc2ccn(Cc3cc(Cl)cs3)c2cn1 | – | – | – | – | – | – |
| 5730 nM | – | – | O=C(NO)c1cc2ccn(Cc3cccc(CO)n3)c2cn1 | 730 nM | > 10 µM | – | – | – | – |
| 812 nM | – | – | N#Cc1cc(F)ccc1Cn1ccc2cc(C(=O)NO)ncc21 | 120 nM | > 10 µM | – | – | – | – |
| > 10000 nM | – | – | N#Cc1ccc(Cn2ccc3cc(C(=O)NO)ncc32)cc1 | 1200 nM | > 10 µM | – | – | – | – |
| 1720 nM | – | – | NC(=O)c1cccc(Cn2ccc3cc(C(=O)NO)ncc32)c1 | 530 nM | > 10 µM | – | – | – | – |
| 950 nM | – | – | O=C(O)c1cc2ccn(Cc3cccc(Cl)c3F)c2cn1 | – | – | – | – | – | – |
| 1190 nM | – | – | O=C(O)c1cc2ccn(Cc3c(F)cc(Cl)cc3F)c2cn1 | – | – | – | – | – | – |
| 3690 nM | – | – | O=C(O)c1cc2ccn(Cc3ccc(F)c(F)c3F)c2cn1 | – | – | – | – | – | – |
| 618 nM | 0.96 | – | CCCN(O)C(=O)c1cc2ccn(Cc3ccc(F)cc3)c2cn1 | 350 nM | 26 µM | – | – | – | – |
| 250 nM | 1 | < 0.36 | CN(O)C(=O)c1cc2ccn(Cc3ccc(F)cc3F)c2cn1 | 32 nM | 135 µM | Not Active | Not Active | Not Active | Not Active |
| 804 nM | 0.95 | – | O=C(c1cc2ccn(Cc3ccc(F)cc3)c2cn1)N(O)CCCO | 300 nM | 77 µM | – | – | – | – |
